Data as given in ChEMBL document CHEMBL4725463, “Vinyl Sulfone-Based Inhibitors of Nonstructural Protein 2 Block the Replication of Venezuelan Equine Encephalitis Virus” (ACS Med Chem Lett, 2020).

Legend:
[1] = Selectivity index, ratio of CC50 for cytotoxicity against human BE(2)-M17 cells to EC50 for antiviral activity against Venezuelan equine encephalitis virus TC-83 infected in human BE(2)-M17 cells; format: toxicity, cell-based; conditions: read-out: Ratio CC50/EC50
[2] = molecular target: Polyprotein P1234 (Venezuelan equine encephalitis virus) (UniProt P27282); test: Inhibition of recombinant VEEV nsP2 expressed in Escherichia coli BL21(DE3) using V12 as substrate at 0.9 uM after 24 hrs by discontinuous gel assay relative to control
Summary of the method: (§1)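 Recombinant tag-free VEEV nsP2 (1 μM) was incubated with the V12 CFP-YFP FRET substrate (10 μM) and compound in 50 mM HEPES pH 7.4 for 24 h at room temperature. Compound was tested at 3.6 to 0.03 μM in 2-fold steps. Uncut and cleaved V12 were resolved on gel, and percentage inhibition was estimated at 0.9 μM.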

[3] = tested on: Venezuelan equine encephalitis virus; test: Antiviral activity against Venezuelan equine encephalitis virus TC-83 infected in mouse Neuro-2a cells pretreated with compound for 2 hrs followed by viral infection at MOI of 3.5 and measured after 7 hrs by immunostaining based confocal microscopic analysis; format: functional, organism-based; conditions: strain TC-83, N2a
[4] = Selectivity index, ratio of CC50 for cytotoxicity against mouse Neuro-2a cells to EC50 for antiviral activity against Venezuelan equine encephalitis virus TC-83 infected in mouse Neuro-2a cells; format: toxicity, cell-based; conditions: read-out: Ratio CC50/EC50
[5] = Cytotoxicity against mouse N2a cells; format: cell-based
[6] = Cytotoxicity against human SK-N-BE(2)-M17 cells; format: cell-based
[7] = molecular target: Polyprotein P1234 (Venezuelan equine encephalitis virus) (UniProt P27282); test: Inhibition of recombinant VEEV nsP2 expressed in Escherichia coli BL21(DE3) using V12 as substrate after 24 hrs by discontinuous gel assay; summary of the method: as §1
[8] = tested on: Venezuelan equine encephalitis virus; test: Antiviral activity against Venezuelan equine encephalitis virus TC-83 infected in human BE(2)-M17 cells pretreated with compound for 2 hrs followed by viral infection at MOI of 1.2 and measured after 7 hrs by immunostaining based confocal microscopic analysis; format: functional, organism-based; conditions: strain TC-83, SK-N-BE(2)-M17
[9] = molecular target: Polyprotein P1234 (Venezuelan equine encephalitis virus) (UniProt P27282); test: Inhibition of recombinant VEEV nsP2 expressed in Escherichia coli BL21(DE3) using V12 as substrate at 20 uM after 24 hrs by discontinuous gel assay relative to control
Summary of the method: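 VEEV nsP2 (1 μM) was exposed to compound at 20 μM in the presence of 10 μM V12 CFP-YFP FRET substrate. Protease inactivation was judged by cleavage of V12.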

[10] = tested on: Venezuelan equine encephalitis virus; test: Antiviral activity against Venezuelan equine encephalitis virus IC-SH3 infected in VeroE6 cells pretreated with compound for 2 hrs followed by viral infection at MOI of 0.01 and measured after 20 hrs by immunostaining based confocal microscopic analysis; format: functional, organism-based; conditions: IC-SH3, Vero C1008
[11] = Cytotoxicity against green monkey Vero C1008 cells; format: cell-based; conditions: chlorocebus sabaeus
[12] = Cytotoxicity against human HeLa cells; format: cell-based
[13] = tested on: Venezuelan equine encephalitis virus; test: Antiviral activity against Venezuelan equine encephalitis virus IC-SH3 infected in HeLa cells pretreated with compound for 2 hrs followed by viral infection at MOI of 0.1 and measured after 20 hrs by immunostaining based confocal microscopic analysis; format: functional, organism-based
[14] = Cytotoxicity against green monkey Vero cells; format: cell-based; conditions: chlorocebus sabaeus
[15] = Cytotoxicity against mouse cortical neurons; format: cell-based, Cortical neurone
[16] = Selectivity index, ratio of CC50 for cytotoxicity against human HeLa cells to EC50 for antiviral activity against Venezuelan equine encephalitis virus Trinidad infected in HeLa cells; format: toxicity, cell-based; conditions: read-out: Ratio CC50/EC50
[17] = Selectivity index, ratio of CC50 for cytotoxicity against mouse cortical neurons to EC50 for antiviral activity against Venezuelan equine encephalitis virus TC-83 infected in mouse cortical neurons; format: toxicity; conditions: read-out: Ratio CC50/EC50
[18] = tested on: Venezuelan equine encephalitis virus; test: Antiviral activity against Venezuelan equine encephalitis virus TC-83 infected in mouse cortical neurons at MOI of 0.04 after 20 hrs by immunostaining based confocal microscopic analysis; format: functional, organism-based, Cortical neuron; conditions: strain TC-83, Cortical neurone
[19] = tested on: Venezuelan equine encephalitis virus; test: Antiviral activity against Venezuelan equine encephalitis virus Trinidad infected in Vero cells at MOI of 0.01 after 20 hrs by immunostaining based confocal microscopic analysis; format: functional, organism-based
[20] = Selectivity index, ratio of CC50 for cytotoxicity against african green monkey Vero cells to EC50 for antiviral activity against Venezuelan equine encephalitis virus Trinidad infected in Vero cells; format: toxicity, cell-based; conditions: read-out: Ratio CC50/EC50
[21] = tested on: Venezuelan equine encephalitis virus; test: Antiviral activity against Venezuelan equine encephalitis virus Trinidad infected in HeLa cells at MOI of 0.1 after 20 hrs by immunostaining based confocal microscopic analysis; format: functional, organism-based
[22] = Selectivity ratio of CC50 for cytotoxicity against human HeLa cells to EC50 for antiviral activity against Venezuelan equine encephalitis virus IC-SH3 infected in HeLa cells; format: toxicity, cell-based; conditions: read-out: Ratio CC50/EC50
[23] = Selectivity ratio of CC50 for cytotoxicity against green monkey VeroE6 cells to EC50 for antiviral activity against Venezuelan equine encephalitis virus IC-SH3 infected in VeroE6 cells; format: toxicity, cell-based; conditions: read-out: Ratio CC50/EC50

Sequence of Polyprotein P1234 (Venezuelan equine encephalitis virus) (P27282 whole entry): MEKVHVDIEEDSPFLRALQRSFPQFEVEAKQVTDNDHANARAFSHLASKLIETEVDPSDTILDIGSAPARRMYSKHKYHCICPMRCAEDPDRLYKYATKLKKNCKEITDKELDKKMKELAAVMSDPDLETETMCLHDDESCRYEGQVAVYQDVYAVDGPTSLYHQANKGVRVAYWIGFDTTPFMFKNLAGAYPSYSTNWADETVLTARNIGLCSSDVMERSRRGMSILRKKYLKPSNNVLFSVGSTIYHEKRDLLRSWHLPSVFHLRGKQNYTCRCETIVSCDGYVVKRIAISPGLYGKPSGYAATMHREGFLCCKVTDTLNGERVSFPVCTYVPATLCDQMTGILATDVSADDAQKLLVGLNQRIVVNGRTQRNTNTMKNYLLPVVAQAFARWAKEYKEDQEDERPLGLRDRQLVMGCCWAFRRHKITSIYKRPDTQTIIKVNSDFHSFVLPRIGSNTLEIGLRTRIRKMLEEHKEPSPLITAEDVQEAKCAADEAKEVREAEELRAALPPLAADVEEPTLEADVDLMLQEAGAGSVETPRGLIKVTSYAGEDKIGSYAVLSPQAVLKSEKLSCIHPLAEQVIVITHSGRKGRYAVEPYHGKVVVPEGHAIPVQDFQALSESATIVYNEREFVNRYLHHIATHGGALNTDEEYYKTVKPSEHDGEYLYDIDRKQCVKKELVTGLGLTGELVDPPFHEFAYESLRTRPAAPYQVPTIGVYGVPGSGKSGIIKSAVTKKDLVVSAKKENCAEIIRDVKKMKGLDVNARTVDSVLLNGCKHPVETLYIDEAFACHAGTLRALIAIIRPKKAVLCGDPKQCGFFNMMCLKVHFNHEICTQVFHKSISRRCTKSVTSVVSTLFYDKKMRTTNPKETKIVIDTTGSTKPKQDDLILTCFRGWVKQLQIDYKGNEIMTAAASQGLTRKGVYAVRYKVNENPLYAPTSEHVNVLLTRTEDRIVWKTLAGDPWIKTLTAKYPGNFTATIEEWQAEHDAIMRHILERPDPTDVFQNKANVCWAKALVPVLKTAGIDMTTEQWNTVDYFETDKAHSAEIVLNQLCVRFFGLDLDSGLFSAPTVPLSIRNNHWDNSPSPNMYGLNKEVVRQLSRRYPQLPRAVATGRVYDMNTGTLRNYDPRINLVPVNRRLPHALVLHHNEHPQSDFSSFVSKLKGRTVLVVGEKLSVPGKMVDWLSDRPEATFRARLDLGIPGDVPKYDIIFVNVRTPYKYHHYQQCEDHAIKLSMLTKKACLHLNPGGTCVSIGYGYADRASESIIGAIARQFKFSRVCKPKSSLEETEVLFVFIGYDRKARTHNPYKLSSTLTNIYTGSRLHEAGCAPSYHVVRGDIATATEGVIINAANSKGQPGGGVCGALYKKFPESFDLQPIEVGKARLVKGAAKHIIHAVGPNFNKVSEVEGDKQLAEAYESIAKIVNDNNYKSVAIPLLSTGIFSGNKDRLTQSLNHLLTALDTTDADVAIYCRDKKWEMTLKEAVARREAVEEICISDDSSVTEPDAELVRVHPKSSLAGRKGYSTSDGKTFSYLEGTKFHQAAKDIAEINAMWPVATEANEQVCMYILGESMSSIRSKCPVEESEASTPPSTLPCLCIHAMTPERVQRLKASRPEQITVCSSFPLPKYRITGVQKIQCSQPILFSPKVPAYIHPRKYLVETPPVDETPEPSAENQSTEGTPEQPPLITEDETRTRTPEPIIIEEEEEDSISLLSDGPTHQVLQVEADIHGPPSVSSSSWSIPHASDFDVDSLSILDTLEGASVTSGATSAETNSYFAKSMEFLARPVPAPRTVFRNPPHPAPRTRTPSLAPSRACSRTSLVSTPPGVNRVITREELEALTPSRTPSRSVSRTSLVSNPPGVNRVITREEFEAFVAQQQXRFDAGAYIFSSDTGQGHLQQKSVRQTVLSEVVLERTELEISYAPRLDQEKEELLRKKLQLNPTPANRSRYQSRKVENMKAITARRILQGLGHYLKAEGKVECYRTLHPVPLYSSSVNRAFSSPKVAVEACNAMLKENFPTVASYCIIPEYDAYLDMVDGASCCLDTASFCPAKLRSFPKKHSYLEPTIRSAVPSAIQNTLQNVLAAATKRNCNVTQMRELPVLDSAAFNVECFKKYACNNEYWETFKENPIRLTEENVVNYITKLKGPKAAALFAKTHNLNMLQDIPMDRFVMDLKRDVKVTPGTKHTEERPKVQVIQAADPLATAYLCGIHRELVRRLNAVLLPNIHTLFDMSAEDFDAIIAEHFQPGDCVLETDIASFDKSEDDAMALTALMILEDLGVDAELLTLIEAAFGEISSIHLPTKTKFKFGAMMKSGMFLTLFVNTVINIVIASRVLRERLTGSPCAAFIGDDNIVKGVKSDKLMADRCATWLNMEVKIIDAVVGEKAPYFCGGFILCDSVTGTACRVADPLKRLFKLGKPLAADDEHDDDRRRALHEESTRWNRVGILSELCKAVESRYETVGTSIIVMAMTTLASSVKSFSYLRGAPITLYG

| SMILES | selectivity ratio [1] | EC50 [3] | selectivity ratio [4] | CC50 [5] | CC50 [6] | EC50 [8] | EC50 [10] | CC50 [11] | CC50 [12] | EC50 [13] | also measured |
| --- | --- | --- | --- | --- | --- | --- | --- | --- | --- | --- | --- |
| C[C@@H]1CC(C)(C)Nc2c(C(=O)N[C@@H](C)/C=C/S(C)(=O)=O)cccc21 | > 7.5 | 3.7 µM | > 7 | > 25 µM | > 25 µM | 3.3 µM |  |  |  |  | inhibition [2]: 71%; inhibition [7]: Dose-dependent effect; inhibition [9]: 100% |
| C[C@@H]1CC(C)(C)Nc2c(C(=O)N[C@H](/C=C/S(C)(=O)=O)Cc3ccccc3)cccc21 | > 5.4 | 13 µM | > 4 | > 50 µM | > 50 µM | 9.3 µM |  |  |  |  |  |
| COC(=O)CCCNC(=O)c1cc(C)cc2c1NC(C)(C)C=C2C |  |  |  |  |  |  | > 30 µM | > 30 µM | > 30 µM | > 30 µM |  |
| C[C@@H]1CC(C)(C)Nc2c(C(=O)NC/C=C/S(C)(=O)=O)cccc21 | > 18 | 2 µM | > 12 | > 25 µM | > 25 µM | 1.4 µM |  |  |  |  | CC50 [14]: 30 µM; CC50 [15]: 48 µM; selectivity ratio [16]: > 19; selectivity ratio [17]: 6; inhibition [2]: 39%; EC50 [18]: 8 µM; EC50 [19]: 2.4 µM; selectivity ratio [20]: > 12; inhibition [7]: Dose-dependent effect; EC50 [21]: 1.6 µM; inhibition [9]: 100% |
| CC1=CC(C)(C)Nc2c(C(=O)N[C@H](/C=C/S(C)(=O)=O)Cc3ccccc3)cccc21 | > 2 | 13 µM | > 4 | > 50 µM | > 38 µM | 17 µM |  |  |  |  |  |
| COC(=O)/C=C/CNC(=O)c1cc(C)cc2c1NC(C)(C)C=C2C |  |  |  |  |  |  | 8.6 µM | > 30 µM | > 30 µM | 8.7 µM | selectivity ratio [22]: > 4; selectivity ratio [23]: > 3.5 |
| O=C(N[C@H](/C=C/S(=O)(=O)c1ccccc1)Cc1ccccc1)c1cccc2cccnc12 | 1 | 19 µM | > 2 | 46 µM | 16 µM | 17 µM |  |  |  |  |  |
| COC(=O)/C=C/CNC(=O)c1cccc2c1NCCC2 |  |  |  |  |  |  | > 30 µM | > 30 µM | > 30 µM | 18 µM | selectivity ratio [22]: > 2 |
| COC(=O)CCCNC(=O)c1cccc2c1NC(C)(C)C[C@H]2C |  |  |  |  |  |  | > 30 µM | > 30 µM | > 30 µM | > 30 µM |  |
| COC(=O)CCCNC(=O)c1cccc2c1NCCC2 |  |  |  |  |  |  | > 30 µM | > 30 µM | > 30 µM | > 30 µM |  |
| CN1CCN(C)/C(=N\c2ccc([N+](=O)[O-])cc2C(=O)Nc2ccccc2)C1 | > 250 | 0.02 µM | > 125 | > 2.5 µM | > 2.25 µM | 0.01 µM |  |  |  |  |  |
| COC(=O)/C=C/CNC(=O)c1cccc2c1NC(C)(C)C=C2C | 1.5 | > 25 µM |  |  | 18.1 µM | 4.5 µM | 6.5 µM | 6.7 µM | > 30 µM | 0.6 µM | selectivity ratio [22]: > 55; selectivity ratio [23]: > 5 |
| COC(=O)/C=C/CNC(=O)c1c[nH]c2ccc(Br)cc12 | 4 | 11 µM | > 2 | > 25 µM | 12 µM | 3 µM |  |  |  |  |  |
| CC1=CC(C)(C)Nc2c(C(=O)N[C@@H](C)/C=C/S(C)(=O)=O)cccc21 | > 5 | 3.4 µM | > 7.3 | > 25 µM | > 25 µM | 4.5 µM |  |  |  |  | CC50 [15]: > 25 µM; selectivity ratio [17]: > 9.7; inhibition [2]: 59%; EC50 [18]: 2.7 µM; inhibition [7]: Dose-dependent effect; inhibition [9]: 100% |
| CC1=CC(C)(C)Nc2c(C(=O)NC/C=C/S(C)(=O)=O)cccc21 | > 9 | 5 µM | > 5 | 27 µM | 19.6 µM | 2 µM |  |  |  |  | CC50 [14]: 30 µM; CC50 [15]: > 25 µM; selectivity ratio [16]: > 22; selectivity ratio [17]: > 4; EC50 [18]: 6 µM; EC50 [19]: 5 µM; selectivity ratio [20]: 7; EC50 [21]: 1.4 µM |
| COC(=O)/C=C/CNC(=O)c1cccc2c1NC(C)(C)C[C@H]2C |  | 22 µM | > 1 | > 25 µM | 11 µM | > 25 µM | 8.2 µM | > 30 µM | > 30 µM | 1.2 µM | selectivity ratio [22]: > 26; selectivity ratio [23]: > 4 |
| COC(=O)CCCNC(=O)c1cccc2c1NC(C)(C)C=C2C |  |  |  |  |  |  | > 30 µM | > 30 µM | > 30 µM | > 30 µM |  |
